The subject of data set [1] is KRASm/TP53‐ HCT116 cells. Briefly: MTS cell viability assay, KRASm/TP53‐ HCT116. Format: cell-based. The following applies: for recovery of the efficacy of L‐OHP on KRASm/TP53‐ HCT116 cells / cell growth rate of KRASm/TP53‐ HCT116 cells: Figure S2, Bay11‐7082 5 μM, TPCA1 20 μM, 72 hours; for recovery of the efficacy of L‐OHP on KRASm/TP53‐ HCT116 cells: MG132 0.5 μM with L‐OHP 4 μM; for cell growth rate of KRASm/TP53‐ HCT116 cells: MG132 0.5 μM; for IC50: read-out: IC50 on KRASm/TP53‐ HCT116 cells, MTS assay, 72 hours post-treatment, n = 3. Summed up: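 HCT116 KRASm/TP53- cells were grown in RPMI1640 with 10% FBS and 1% penicillin/streptomycin at 37°C, 5% CO2, and plated at 4 × 10^5 per well. After 24 h, Bay11-7082 (0, 5 μM), TPCA1 (0, 20 μM) or MG132 (0, 0.5 μM), all in DMSO, were added with L-OHP (0 or 4 μM). Viability was read by MTS after 72 h.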

The test system of data set [2] is KRASm/TP53w HCT116 cells. Briefly: MTS cell viability assay, KRASm/TP53w HCT116. The following applies: read-out: IC50 on KRASm/TP53w HCT116 cells, 72 hours post-treatment, n = 3. Format: cell-based. In outline:
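ATCC parental HCT116 (KRAS mutant/TP53 wild-type) grown in RPMI1640 with 10% FBS and 1% penicillin/streptomycin at 37°C, 5% CO2. Seeded at 4 × 10^5 cells/well; test compound in DMSO added after 24 h at six levels (0–10 μM or 0–25 μM series). Viability by MTS tetrazolium read-out after 72 h. IC50 reported as mean ± SD, n = 3.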

Data set [3] can be described thus: Safety. Format: in vivo, mice. In outline: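 Female BALB/c nude mice (6 weeks old, 7-8 per group) received s.c. KRASm/TP53w HCT116 cells (4 × 10^6) and were grouped by stratified randomization on tumor volume on day 9 after implant (day 0). L-OHP was given i.p. on days 0, 3, 7, 10, 14 and 17; controls got saline 10 mL/kg. Body weight was taken on days 0, 7, 14 and 21, with hematology and biochemistry on day 21 blood. Mean ± SD; Student's t test.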

For data set [4], the system named is NF‐κB activity in KRASm/TP53w HCT116 cells. Nature of the data set: NF‐κB activity luciferase assay, KRASm/TP53w HCT116. In kind it is cell-based. To be noted: 3 hours treatment. Summed up: (§1)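 Reporter assay: cells seeded at 5 × 10^4/well. After 1 day, shifted to RPMI1640 with 1% FBS for 24 h. Cotransfected by lipofection with NF‑κB‑RE luc2P luciferase plasmid plus CMV‑β‑galactosidase plasmid. 3 h later, test compound added at various concentrations in 1% FBS medium for 3 h. Cells lysed; activity expressed as luciferase/β‑galactosidase.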

Data set [5] relates to NF‐κB activity in KRASm/TP53‐ HCT116 cells. Briefly: NF‐κB activity luciferase assay, KRASm/TP53‐ HCT116. Format: cell-based. The following applies: 3 hours treatment. Summed up: as §1
The subject of data set [6] is proteasome. Nature of the data set: Proteasome activity in vitro.
Setting [7] is: day 21, L‐OHP 8 mg/kg i.p. twice a week for 3 weeks.
Setting [8] is: day 21, monotherapies compared to the control group, combination compared to L‐OHP monotherapy.

Peptide text beside a SMILES is read from it. * marks the point of attachment. Cbz = O=C(OCc1ccccc1)*

With `Cc1ccc(S(=O)(=O)/C=C/C#N)cc1` [Bay11‐7082], in data set [1], the “recovery of the efficacy of L‐OHP on KRASm/TP53‐ HCT116 cells” value is recorded as “did not recover the efficacy of L‐OHP” and the “cell growth rate of KRASm/TP53‐ HCT116 cells” value (from here on “cell growth rate”) is “suppressed cell growth rates”.

As to `O=C1[O][Pt]2([NH][C@@H]3CCCC[C@H]3[NH]2)[O]C1=O` [L‐OHP, oxaliplatin], in data set [1], the IC50 is 4.8 µM. Also, the IC50 in data set [2] stood at 1.7 µM. In data set [3] (setting [7]), the “hemoglobin compared to the control group” value is recorded as “significantly decreased”, the “platelet count compared to the control group” value is “significantly decreased” and the “white blood cell count compared to the control group” value is on record as “significantly decreased”. For the same molecule, in data set [3] (setting [8]), the ALT level result was “elevated” and the AST level result is “elevated”.

In the case of `CC(C)C[C@@H](C=O)NC(=O)[C@H](CC(C)C)NC(=O)[C@H](CC(C)C)NC(=O)OCc1ccccc1` [MG132] (Cbz-Leu-Leu-Leu-aldehyde), the “cell growth rate” value in data set [1] is listed as “suppressed cell growth rates”.

For `NC(=O)Nc1sc(-c2ccc(F)cc2)cc1C(N)=O` [TPCA1], in data set [1], the “recovery of the efficacy of L‐OHP on KRASm/TP53‐ HCT116 cells” value is “did not recover the efficacy of L‐OHP” and the “cell growth rate” value was “suppressed cell growth rates”.

On to curcumin, for which the “NF‐κB activity (luciferase/β‐galactosidase)” value in data set [4] and in data set [5] was “suppressed NF‐κB activity in a dose‐dependent manner” each time. Besides, the “proteasome activity in vitro” value in data set [6] is “suppresses proteasome activity”. Moreover, the results for the IC50 in data set [1] and in data set [2] were 17.4 µM and 20 µM, respectively.

These data come from article PMC7226283 (Cancer Science, 2020).
